A selection: hits, their analogues and other compounds. The true share with any hit is near 1.9%.
Tb MetRS inh: Trypanosoma brucei MetRS inhibition | 360,000 tested, 0.4% active | purified T. brucei MetRS, ATP depletion, Kinase-Glo luminescence | inhibition, % at 11.9 µM;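 active means inhibition above a per-plate cutoff of the control wells' mean inhibition plus 3 SD, cut at about 5.5% in these data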;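 further: 0% = DMSO wells median and 100% = median of wells with control inhibitor compound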
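System: purified T. brucei MetRS enzyme / Detection: Kinase-Glo luciferase luminescence reporting remaining unconsumed ATP / Medium: HEPES buffer with MgCl2, KCl, DTT, spermine, BSA, pyrophosphatase / Replication: singlicate, one well per compound / Evaluation: percent inhibition relative to median high and low control wells / Schedule: 2 h aminoacylation at 25 °C after 15 min preincubation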
DAGLB inhibitor: diacylglycerol lipase beta (human) inhibition | Q8NCG7 | HEK293T DAGLB membrane lysate, EnzChek fluorogenic substrate | inhibition, % at 5.17 µM | 340,000 tested, 0.059% active | AID 504411; in the data active means inhibition above about 34%;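 further: 0% = enzyme with vehicle and 100% = wells lacking enzyme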
PLCb3 inh: blocks human PLC-beta3 enzyme activity; Purified PLC-beta3, fluorogenic substrate, fluorescence; inhibition, % at 12.2 µM; 370,000 tested, 0.18% active; AID 720704; in the data active means inhibition above about 11%;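 further: 0% = median of compound wells on plate and 100% = full blocker control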
sPLA2-III inh: Inhibits HGIII-sPLA2 liposome hydrolysis, primary screen; Q9NZ20; QFRET BODIPY PC-A2 liposome hydrolysis, fluorescence; inhibition, % at 12.2 µM; 370,000 tested, 0.56% active;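 active means inhibition above mean plus 3 SD of compounds lying within the high and low control bounds, cut at about 19% in these data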;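 further: 0% = median of test compound wells and 100% = no enzyme DMSO wells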
Target sequence (Q9NZ20 whole entry, looked up): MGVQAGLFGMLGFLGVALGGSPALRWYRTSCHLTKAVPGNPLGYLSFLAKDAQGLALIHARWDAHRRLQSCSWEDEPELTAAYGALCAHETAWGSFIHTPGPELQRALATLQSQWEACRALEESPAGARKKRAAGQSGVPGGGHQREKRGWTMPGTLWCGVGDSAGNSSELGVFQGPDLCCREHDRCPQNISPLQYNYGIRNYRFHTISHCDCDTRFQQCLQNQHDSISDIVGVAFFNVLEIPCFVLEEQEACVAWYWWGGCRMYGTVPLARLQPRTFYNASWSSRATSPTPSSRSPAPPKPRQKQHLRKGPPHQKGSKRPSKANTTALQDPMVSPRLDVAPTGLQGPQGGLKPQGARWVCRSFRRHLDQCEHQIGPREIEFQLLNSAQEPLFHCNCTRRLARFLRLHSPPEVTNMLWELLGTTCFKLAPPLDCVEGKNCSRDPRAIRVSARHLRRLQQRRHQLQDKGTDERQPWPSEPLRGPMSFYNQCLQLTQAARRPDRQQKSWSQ
PLCg1 inh: inhibitors of human phospholipase C gamma1; P19174; purified PLC-gamma1, fluorogenic substrate, fluorescence; inhibition, % at 12.2 µM; 370,000 tested, 0.84% active
PLCg1 ctr: PLC-gamma1 inhibition, counter-screen for PLC-beta3 hits; shares compounds with PLCg1 inh; purified PLC-gamma1, fluorogenic substrate, fluorescence; inhibition, % at 12.3 µM; 3,300 tested, 3.1% active; AID 743258
PLCb3 confirm: human PLC-beta3 inhibition, confirmation; AID 743261; 3,300 tested, 1% active; shares compounds with PLCg1 inh; purified PLC-beta3, fluorogenic substrate fluorescence; inhibition, % at 12.3 µM; in the data active means inhibition above about 11%
* marks the source's active call; other numbers are inactive results; . = not tested or not shown. Unless noted, no stated cut-off is given here; in the data, active means inhibition above about 9.5%; inactive means the rest.

SMILES	Tb MetRS inh	DAGLB inhibitor	PLCb3 inh	sPLA2-III inh	PLCg1 inh	PLCg1 ctr	PLCb3 confirm
COc1ccccc1NC(=O)c1ccccc1C(=O)O	0	-2	1	8	-3	.	.
Oc1ccc(-c2nn[nH]n2)c2cccnc12	.	.	-12	-1	-6	.	.
CCOC(=O)C1(C(=O)OCC)N=C(c2ccccc2)C=C1c1ccccc1	.	.	0	-17	3	.	.
O=S1(=O)N[C@@H](Cc2ccccc2)COc2cc(NC3CC3)ccc21	.	.	4	-8	2	.	.
COc1ccc2sc(N(CCCN(C)C)C(=O)c3ccc(S(=O)(=O)N4CCCC4)cc3)nc2c1	-1	1	7	-12	12*	-4	-2
Cc1nnc(N/N=C/c2ccc(Br)cc2)n1N	2	0	1	-7	6	.	.
O=C1OCc2cc(NS(=O)(=O)c3cccs3)ccc21	0	1	-1	-3	10*	-2	-6
COc1cc(OC)cc(-c2csc(N3CCC(C(N)=O)CC3)n2)c1	.	.	1	0	1	.	.
O=C(Nc1ccccc1N1CCN(C(=O)c2ccc(Cl)cc2)CC1)c1cccc(F)c1	0	-4	-6	-8	12*	-1	-1
O=C(c1ccco1)N1CCN(Cc2nnc(-c3ccccc3F)o2)CC1	-1	0	6	1	9.8*	-2	-2
CC(=O)Nc1ccc(S(=O)(=O)NC2CC(=O)N(c3ccc(C)cc3)C2)cc1 (stereo not given)	0	2	4	3	6	.	.
O=C(CCN1C(=O)c2ccccc2S1(=O)=O)Nc1cccc2ccccc12	0	-1	5	6	1	.	.
CC(C)CC(N)c1csc(Nc2ccc(C(=O)c3ccccc3)cc2)n1 (stereo not given)	0	.	-178	9	-146	.	.
COc1ccc(OCCCC(=O)Nc2ccc(N3CCCCC3)cc2)cc1	0	-2	10	-3	10*	-3	0
c1ccc2c(c1)OC(CCCN1CCCCC1)c1ccccc1S2 (stereo not given)	0	1	4	-1	11*	-4	1
C=CCOC(=O)CN1C(=O)c2ccccc2C1=O	-1	1	12*	5	9	2	4
CCOC(=O)[C@]12CCCC=C1N(CCc1ccc(OC)c(OC)c1)C(=O)[C@H](CC(=O)N1CCCC1)C2	0	.	5	3	12*	0	-6
Cc1cccc(C)c1Nc1nnc(SCc2nc3ccccc3c(=O)[nH]2)s1	0	4	-9	-17	-4	.	.
O=C(NCc1ccccc1)c1n[nH]nc1-c1ccccc1O	-1	-1	-7	-46	17*	16*	-6
c1ccc2c(c1)ncn2-c1ncnc2sc3c(c12)CCCC3	0	3	-21	-3	-19	.	.
O=C(C1CCC(CNS(=O)(=O)c2cccs2)CC1)N1CCCCC1 (stereo not given)	-1	2	16*	-1	6	-4	-2
CC(C)c1onc(C(=O)N2CCCCCC2)c1[N+](=O)[O-]	-1	-1	4	6	15*	-3	-1
COC(=O)[C@]12C[C@H](CC(=O)NCc3cccs3)C(=O)N(Cc3ccc(Cl)cc3Cl)C1=C[C@H](C(C)(C)C)O[C@@H]2C	.	.	6	-7	1	.	.
COc1ccc(CCN(C)C(=O)CCNC(=O)c2ccc(Br)cc2)cc1OC	0	-1	3	-8	11*	-3	1
C[C@@H]1ON(C)[C@H]2C[C@H]3c4[nH]c5cccc(-c6ccc7c(c6)OCO7)c5c4CCN3C(=O)[C@@H]12	.	.	-275	-16	-206	.	.
O=C(CSc1nnc(-c2cccnc2)n1-c1ccc(Cl)cc1)Nc1ccccc1-c1ccccc1	.	.	1	-14	0	.	.
COC(=O)[C@]12C[C@H](CC(=O)N3CCOCC3)C(=O)N(CCC3=CCCCC3)C1=C[C@H](C1CCCC1)O[C@@H]2C	.	.	1	-4	-1	.	.
CCOC(=O)[C@H](CCc1ccccc1)N[C@@H](C)C(=O)N1C(C(=O)O)C[C@@H]2CCC[C@@H]21 (stereo not given in full)	-1	2	10	4	10*	-1	-1
Cc1ccc(S(=O)(=O)N2CCN(c3ccc(S(=O)(=O)N4CCOCC4)cn3)CC2)cc1	-2	-5	3	4	2	.	.
O=C(NCc1ccco1)c1ccc(CNc2c(N3CCCCC3)c(=O)c2=O)cc1	-1	-1	11*	1	5	1	2

From PubChem
